Measured values: ChEMBL document CHEMBL3585293, “Design, antiviral and cytostatic properties of isoxazolidine-containing amonafide analogues” (Bioorg Med Chem, 2015)
Calls of active or inactive are those of the source. The rule behind the calls is not given here.

Assays:
[1] = test system: Cytomegalovirus; test: Antiviral activity against Cytomegalovirus AD-169 infected in HEL cells assessed as reduction of virus-induced cytopathogenicity; assay type: functional, organism-based; conditions: Human betaherpesvirus 5, AD-169, HEL
[2] = test system: Cytomegalovirus; test: Antiviral activity against Cytomegalovirus Davis infected in HEL cells assessed as reduction of virus-induced cytopathogenicity; assay type: functional, organism-based; conditions: Human betaherpesvirus 5, Davis
[3] = Cytotoxicity against HEL cells assessed as alternation of cell morphology by microscopic analysis; assay type: cell-based; conditions: human
[4] = test system: Human alphaherpesvirus 3; test: Antiviral activity against Varicella-zoster virus expressing thymidine kinase infected in HEL cells assessed as reduction of virus-induced plaque formation; assay type: functional, organism-based; conditions: Human alphaherpesvirus 3, HEL
Method in brief: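 Plaque-reduction assay in HEL cells. TK+ VZV strains were Oka and YS; TK- strains were 07-1 and YS-R. Virus input was 100 PFU, with graded compound concentrations. Plaques were counted once formation was complete in untreated infected controls. […] Two independent experiments were run.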

[5] = test system: Human alphaherpesvirus 3; test: Antiviral activity against thymidine kinase-deficient Varicella-zoster virus infected in HEL cells assessed as reduction of virus-induced plaque formation; assay type: functional, organism-based; conditions: Human alphaherpesvirus 3, HEL
Method in brief: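 Plaque-reduction assay in HEL cells. TK+ VZV strains were Oka and YS; TK- strains were 07-1 and YS-R. Virus input was 100 PFU, with graded compound concentrations. Plaques were counted once formation was complete in untreated infected controls. Two independent experiments were run.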

[6] = test system: L1210; test: Cytotoxicity against mouse L1210 cells assessed as inhibition of cell proliferation; assay type: functional, cell-based
[7] = test system: CCRF-CEM; test: Cytotoxicity against human CEM cells assessed as inhibition of cell proliferation; assay type: functional, cell-based
[8] = test system: HeLa; test: Cytotoxicity against human HeLa cells assessed as inhibition of cell proliferation; assay type: functional, cell-based
[9] = test system: MDCK; test: Cytotoxicity against MDCK cells assessed cell viability by MTS assay; assay type: cell-based, Canis lupus familiaris; conditions: dog
Method in brief: (§1)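 Cells were exposed to a range of compound concentrations. Viability was measured by the colorimetric formazan-based MTS assay.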

[10] = Cytotoxicity against CRFK cells assessed cell viability by MTS assay; assay type: cell-based, Felis catus; conditions: cat; method in brief: as §1
[11] = test system: Human adenovirus 2; test: Antiviral activity against Human adenovirus 2 infected in HEL cells assessed as reduction of virus-induced cytopathogenicity; assay type: functional, organism-based
Method in brief: (§2)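 Confluent monolayers were infected with 100 CCID50 of virus (1 CCID50 infects 50% of cultures) or 20 PFU. The cultures were then incubated with varying test compound concentrations. Cytopathicity was scored once it was complete in untreated infected controls.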

[12] = test system: Vesicular stomatitis virus; test: Antiviral activity against Vesicular stomatitis virus infected in human HeLa cells assessed as reduction of virus-induced cytopathogenicity; assay type: functional, organism-based
Method in brief: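 Confluent Vero (Coxsackie B4) or HeLa (vesicular stomatitis virus) monolayers in 96-well plates were inoculated with 100 CCID50 virus or 20 PFU and incubated with varying compound concentrations. Cytopathicity was scored once complete in untreated infected controls. […] Two separate experiments were run.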

[13] = test system: Respiratory syncytial virus; test: Antiviral activity against Respiratory syncytial virus infected in human Hela cells assessed as reduction of virus-induced cytopathogenicity; assay type: functional, organism-based; method in brief: as §2
[14] = test system: Human respirovirus 3; test: Antiviral activity against Parainfluenza virus 3 infected in African green monkey Vero cells assessed as reduction of virus-induced cytopathogenicity; assay type: functional, organism-based; method in brief: as §2
[15] = test system: Reovirus sp.; test: Antiviral activity against Reovirus infected in African green monkey Vero cells assessed as reduction of virus-induced cytopathogenicity; assay type: functional, organism-based; method in brief: as §2
[16] = test system: Sindbis virus; test: Antiviral activity against Sindbis virus infected in African green monkey Vero cells assessed as reduction of virus-induced cytopathogenicity; assay type: functional, organism-based; method in brief: as §2
[17] = test system: Influenza A virus; test: Antiviral activity against Influenza A virus (A/PR/8/34(H1N1)) infected in MDCK cells assessed as reduction of virus-induced cytopathogenicity; assay type: functional, organism-based; conditions: A/Puerto Rico/8/1934(H1N1)
Method in brief: (§3)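 MDCK cells, grown confluent in 96-well plates, were infected with influenza A/PR/8 (H1N1), A/HK/7/87 (H3N2) or B/HK/5/72 at 100 CCID50 or 20 PFU and exposed to varying compound concentrations. Cytopathic effect was recorded when it reached completion in untreated virus controls. EC50 is the concentration that halves virus-induced cytopathicity.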

[18] = test system: Influenza B virus; test: Antiviral activity against Influenza B virus (B/HK/5/72) infected in MDCK cells assessed as reduction of virus-induced cytopathogenicity; assay type: functional, cell-based; conditions: B/Hong Kong/05/1972; method in brief: as §3
[19] = test system: Felid alphaherpesvirus 1; test: Antiviral activity against Feline herpesvirus infected in CRFK cells assessed as reduction of virus-induced cytopathogenicity; assay type: functional, organism-based; method in brief: as §2
[20] = test system: Feline coronavirus; test: Antiviral activity against Feline coronavirus infected in CRFK cells assessed as reduction of virus-induced cytopathogenicity; assay type: functional, organism-based; method in brief: as §2
[21] = test system: Influenza A virus H3N2; test: Antiviral activity against Influenza A virus H3N2 infected in MDCK cells assessed as reduction of virus-induced cytopathogenicity; assay type: functional, organism-based; method in brief: as §3
[22] = test system: Human alphaherpesvirus 1; test: Antiviral activity against thymidine kinase-deficient acyclovir-resistant Herpes simplex virus 1 KOS infected in HEL cells assessed as reduction of virus-induced cytopathogenicity; assay type: functional, organism-based; conditions: Human alphaherpesvirus 1, KOS

| Compound | EC50 [1] [µM] | EC50 [2] [µM] | MCC [3] [µM] | EC50 [4] [µM] | EC50 [5] [µM] | IC50 [6] [µM] | IC50 [7] [µM] | IC50 [8] [µM] | Activity [11] | Activity [12] | Activity [13] | Activity [14] | Activity [15] | Activity [16] | Activity [17] | Activity [18] | Activity [19] | Activity [20] | Activity [21] | other results |
| --- | --- | --- | --- | --- | --- | --- | --- | --- | --- | --- | --- | --- | --- | --- | --- | --- | --- | --- | --- | --- |
| CCCN1C(=O)c2cccc3cc(NC(=O)[C@H]4C[C@@H](P(=O)(OCC)OCC)N(C)O4)cc(c23)C1=O (racemic) | 45 | 45 | > 100 | 20 | 38 | 76 | 47 | 70 | – | – | – | – | – | – | – | – | – | – | – | CC50 [9]: > 100 µM; CC50 [10]: > 100 µM |
| CCCN1C(=O)c2cccc3cc(NC(=O)[C@@H]4C[C@@H](P(=O)(OCC)OCC)N(C)O4)cc(c23)C1=O (racemic) | > 20 | 45 | > 100 | 28 | 40 | 41 | 28 | 74 | – | – | – | – | – | – | – | – | – | – | – | CC50 [9]: 46.2 µM |
| CCCCN1C(=O)c2cccc3cc(NC(=O)[C@H]4C[C@@H](P(=O)(OCC)OCC)N(C)O4)cc(c23)C1=O (racemic) | > 20 | > 20 | ≥ 100 | 20 | 38 | 28 | 19 | – | – | – | – | – | – | – | – | – | – | – | – | – |
| CCCCN1C(=O)c2cccc3cc(NC(=O)[C@@H]4C[C@@H](P(=O)(OCC)OCC)N(C)O4)cc(c23)C1=O (racemic) | > 20 | > 20 | ≥ 100 | 28 | 40 | 85 | 25 | 78 | – | – | – | – | – | – | – | – | – | – | – | CC50 [9]: > 100 µM; CC50 [10]: > 100 µM |
| CCOP(=O)(OCC)[C@@H]1C[C@H](C(=O)Nc2cc3c4c(cccc4c2)C(=O)N(CC(C)C)C3=O)ON1C (racemic) | 45 | 45 | > 100 | – | – | 73 | 26 | 49 | – | – | – | – | – | – | – | – | – | – | – | CC50 [9]: 51.8 µM; CC50 [10]: > 100 µM |
| CCOP(=O)(OCC)[C@@H]1C[C@H](C(=O)Nc2cc3c4c(cccc4c2)C(=O)N(CCN(CC)CC)C3=O)ON1C (racemic) | 100 | ≥ 100 | > 100 | > 20 | 36 | 16 | 23 | 7.3 | – | – | – | – | – | – | – | – | – | – | – | CC50 [10]: > 100 µM |
| CCOP(=O)(OCC)[C@@H]1C[C@@H](C(=O)Nc2cc3c4c(cccc4c2)C(=O)N(CCN(CC)CC)C3=O)ON1C (racemic) | 55 | 49 | ≥ 100 | > 20 | > 20 | 11 | 21 | 13 | – | – | – | – | – | – | – | – | – | – | – | CC50 [9]: > 100 µM |
| CCOP(=O)(OCC)[C@@H]1C[C@@H](C(=O)Nc2cc3c4c(cccc4c2)C(=O)N(CC(C)C)C3=O)ON1C (relative stereo) | > 100 | > 100 | > 100 | > 100 | > 100 | 72 | 48 | 56 | – | – | – | – | – | – | – | – | – | – | – | CC50 [9]: > 100 µM |
| CCOP(=O)(OCC)[C@@H]1C[C@@H](CN2C(=O)c3cccc4cc(N)cc(c34)C2=O)ON1C (relative stereo) | – | – | – | – | – | – | – | – | inactive | inactive | inactive | inactive | inactive | inactive | inactive | inactive | inactive | inactive | inactive | – |
| CCOP(=O)(OCC)[C@@H]1C[C@@H](CN2C(=O)c3cccc4cc(NC(C)=O)cc(c34)C2=O)ON1C (relative stereo) | – | – | – | – | – | – | – | – | inactive | inactive | inactive | inactive | inactive | inactive | inactive | inactive | inactive | inactive | inactive | – |
| CCOP(=O)(OCC)[C@@H]1C[C@@H](CN2C(=O)c3cccc4cc([N+](=O)[O-])cc(c34)C2=O)ON1C (relative stereo) | – | – | – | – | – | – | – | – | inactive | inactive | inactive | inactive | inactive | inactive | inactive | inactive | inactive | inactive | inactive | – |
| CCOP(=O)(OCC)[C@@H]1C[C@@H](CN2C(=O)c3cccc4cccc(c34)C2=O)ON1C (relative stereo) | – | – | – | – | – | – | – | – | inactive | inactive | inactive | inactive | inactive | inactive | inactive | inactive | inactive | inactive | inactive | – |
| CCOP(=O)(OCC)[C@@H]1C[C@H](CN2C(=O)c3cccc4cc(N)cc(c34)C2=O)ON1C (relative stereo) | – | – | – | – | – | – | – | – | inactive | inactive | inactive | inactive | inactive | inactive | inactive | inactive | inactive | inactive | inactive | – |
| CCOP(=O)(OCC)[C@@H]1C[C@H](CN2C(=O)c3cccc4cc(NC(C)=O)cc(c34)C2=O)ON1C (relative stereo) | – | – | – | – | – | – | – | – | inactive | inactive | inactive | inactive | inactive | inactive | inactive | inactive | inactive | inactive | inactive | – |
| CCOP(=O)(OCC)[C@@H]1C[C@H](CN2C(=O)c3cccc4cc([N+](=O)[O-])cc(c34)C2=O)ON1C (relative stereo) | – | – | – | – | – | – | – | – | inactive | inactive | inactive | inactive | inactive | inactive | inactive | inactive | inactive | inactive | inactive | – |
| CCOP(=O)(OCC)[C@@H]1C[C@H](CN2C(=O)c3cccc4cccc(c34)C2=O)ON1C (relative stereo) | – | – | – | – | – | – | – | – | inactive | inactive | inactive | inactive | inactive | inactive | inactive | inactive | inactive | inactive | inactive | – |
| Nc1nc2c(ncn2COCCO)c(=O)[nH]1 [ACYCLOVIR] | – | – | > 250 | – | – | – | – | – | – | – | – | – | – | – | – | – | – | – | – | – |
| O=c1[nH]c(=O)n([C@H]2C[C@H](O)[C@@H](CO)O2)cc1/C=C/Br [BRIVUDINE] | – | – | > 250 | 0.029 | 1 | – | – | – | – | – | – | – | – | – | – | – | – | – | – | EC50 [22]: 2000 nM |
| Nc1ccn(C[C@@H](CO)OCP(=O)(O)O)c(=O)n1 [CIDOFOVIR] | – | 1.02 | > 250 | – | – | – | – | – | – | – | – | – | – | – | – | – | – | – | – | – |
| O=c1[nH]cc(F)c(=O)[nH]1 [FLUOROURACIL] | – | – | – | – | – | 0.33 | – | – | – | – | – | – | – | – | – | – | – | – | – | – |
| Nc1nc2c(ncn2COC(CO)CO)c(=O)[nH]1 [GANCICLOVIR] | 6.3 | 7.1 | > 100 | – | – | – | – | – | – | – | – | – | – | – | – | – | – | – | – | – |
| COc1cccc(N2CCN(C3=Nc4c(F)cccc4[C@H](CC(=O)O)N3c3cc(C(F)(F)F)ccc3OC)CC2)c1 [LETERMOVIR] | 0.0046 | – | – | – | – | – | – | – | – | – | – | – | – | – | – | – | – | – | – | – |
